NR2E3 ag-1 – activates human NR2E3 receptor; 360,000 tested, 0.35% active; inhibition of corepressor binding, % at 3.98 µM; CHO-S Gal4-NCOR/VP16-NR2E3 two-hybrid, luciferase;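 active means inhibition above the mean of all tested compounds plus 3 SD, cut at about 70% in these data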;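 further: higher means lower luciferase signal from less NR2E3 corepressor binding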
Target sequence (Q9Y5X4 whole entry, looked up, the tested form may be a part): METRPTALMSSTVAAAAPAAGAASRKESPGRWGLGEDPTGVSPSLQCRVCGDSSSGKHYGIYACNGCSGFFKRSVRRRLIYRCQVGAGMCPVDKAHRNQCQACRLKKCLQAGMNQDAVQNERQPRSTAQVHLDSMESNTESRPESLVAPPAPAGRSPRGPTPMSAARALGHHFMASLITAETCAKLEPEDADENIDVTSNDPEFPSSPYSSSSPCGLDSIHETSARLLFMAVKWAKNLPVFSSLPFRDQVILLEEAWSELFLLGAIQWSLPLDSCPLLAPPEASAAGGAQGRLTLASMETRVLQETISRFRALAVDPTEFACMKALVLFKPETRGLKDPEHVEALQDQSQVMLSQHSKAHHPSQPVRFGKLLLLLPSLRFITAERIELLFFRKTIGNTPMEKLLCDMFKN
GalR3 antagonist – human GalR3 antagonism; HEK293 GalR3-CNG cAMP membrane potential fluorescence; galR3 body fused to GalR1 C-terminus; 360,000 tested, 0.44% active; inhibition, % at 3 µM;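 active means inhibition above the screen-wide average plus 3 SD, cut at about 13% in these data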;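 further: forskolin and galanin both at EC90 stimulate the cells; cAMP rise reported by CNG channel membrane potential dye signal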
Target sequence (O60755 1-299 limits assumed): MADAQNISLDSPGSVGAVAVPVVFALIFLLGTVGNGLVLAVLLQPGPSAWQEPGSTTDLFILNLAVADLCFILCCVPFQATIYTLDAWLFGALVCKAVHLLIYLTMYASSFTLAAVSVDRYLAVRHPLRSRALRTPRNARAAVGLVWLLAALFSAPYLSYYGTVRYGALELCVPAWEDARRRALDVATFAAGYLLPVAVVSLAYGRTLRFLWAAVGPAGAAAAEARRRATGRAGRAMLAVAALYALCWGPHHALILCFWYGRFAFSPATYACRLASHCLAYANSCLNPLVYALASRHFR
HIV Env fusion – blocks HIV Env-driven cell-cell fusion | HeLa-JRFL Env/CEM21 cell fusion, luciferase | inhibition, % at 12.3 µM | 360,000 tested, 1.1% active;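 active means mean replicate inhibition score of at least 50 and every replicate individually at or above 50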
FXN GAA850 act – activators of GAA850 frataxin (FXN) promoter | HEK293 lucGAA850 FXN promoter luciferase reporter, 24 h; percent of 10 µM SAHA response | 360,000 tested, 0.56% active | AID 540364 | activation, % at 6 µM;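 active means activation above the average of all compounds screened plus 3 SD, cutoff fixed separately per campaign, cut at about 7.5% in these data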
V-ATPase pH – alters yeast V-ATPase proton transport | S. cerevisiae, pHLuorin cytosolic pH fluorescence | response, % at 10 µM | 350,000 tested, 0.37% active; in the data active means response mostly above about 7.3%, no sharp cut-off; inactive means mostly below about 5.4%; further: actives read high
NR2E3 ag-2 – activates human photoreceptor nuclear receptor NR2E3; Q9Y5X4; GST-NR2E3/biotin-RetCOR TR-FRET, 1536-well; inhibition of corepressor binding, % at 4.78 µM; 320,000 tested, 0.12% active; AID 2300;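 active means percent inhibition above the cutoff of mean plus 3 SD of all tested compounds, set per screening campaign, cut at about 20% in these data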
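System: GST-tagged NR2E3 plus biotinylated RetCOR corepressor; Amount: 1.35 nM GST-tagged NR2E3 final; Dosing: single nominal compound dose of 4.8 µM; Schedule: 5 h incubation at 4 °C; Technique: TR-FRET with europium anti-GST and streptavidin-D2, 340 nm excitation; Controls: biotin wells as high control, 0.6% DMSO wells as low control.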
GalR3 conf – GalR3 (human) antagonism, confirmation; shares compounds with GalR3 antagonist; HEK293 GalR3 CNG cAMP biosensor, membrane potential fluorescence; galR3 fused to GalR1 carboxy tail; challenged with forskolin and galanin at EC90; inhibition, % at 3 µM; 1,600 tested, 59% active;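 active means inhibition above the primary screen's cutoff, the mean inhibition of all screened compounds plus 3 SD, cut at about 13% in these data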
CNG parental – counter-screen for GalR3 antagonists: nonspecific agonists in parental HEK-CNG cells. shares compounds with GalR3 antagonist. HEK293-CNG parental cells, cAMP membrane potential fluorescence; normalised: DMSO wells 0%, forskolin wells 100%. activation, % at 3 µM. 1,600 tested, 10% active; in the data active means activation above about 1.3%
Of the large screens only hits and unclear results are named; the others gave an inactive call (follow-up assays come after a bar, where shown). The list is not random: actives were taken first. Their share in the collection is about 2.2%.

Cc1ccc(NC(=O)CCn2c(=O)[nH]c3ccsc3c2=O)cc1	none
COc1ccc(NC(=O)N(C)C[C@H]2OCCCC[C@H](C)Oc3ccc(NC(=O)Nc4c(C)noc4C)cc3C(=O)N([C@H](C)CO)C[C@@H]2C)cc1	none (no result: NR2E3 ag-1, GalR3 antagonist, FXN GAA850 act, V-ATPase pH, NR2E3 ag-2)
CCn1cnc2sc(-c3ccccc3)cc2c1=O	none (no result: HIV Env fusion)
CCOCCCNC(=S)N1CCN(Cc2ccc3c(c2)OCO3)CC1	GalR3 antagonist 15.1 | GalR3 conf inactive | CNG parental inactive
CC=Cc1ccc2n(c1=O)C[C@@H]1[C@@H](CO)[C@H](C(=O)N(C)C)N(CCC(F)(F)F)[C@H]21 (mixture of isomers)	none (no result: NR2E3 ag-1, GalR3 antagonist, FXN GAA850 act, V-ATPase pH, NR2E3 ag-2)
COc1ccc(C(=O)N2CCN(c3ncnc4c(-c5ccccc5)nsc34)CC2)cc1	none (no result: NR2E3 ag-2)
COc1ccc(C(NC(C)=O)c2nccc3cc(OC)c(OC)cc23)cc1OC (stereo not given)	GalR3 antagonist 23.1 (no result: NR2E3 ag-2) | GalR3 conf inactive | CNG parental inactive
O=C(NCCN1CCOCC1)C1CCN(c2ncnc3c2sc2cccc(F)c23)CC1	GalR3 antagonist 15.2 | GalR3 conf inactive | CNG parental inactive
Cc1oc2c(C)c3oc(=O)c(CCC(=O)N4C[C@H]5C[C@@H](C4)c4cccc(=O)n4C5)c(C)c3cc2c1C	GalR3 antagonist 15 (no result: HIV Env fusion) | GalR3 conf inactive | CNG parental inactive
O=C(NC1CCCCC1)C(c1ccccn1)N(C(=O)Cc1cccs1)c1ccc(Cl)cc1 (stereo not given)	none
Cc1ncoc1C(=O)NC1CCCc2c1cnn2-c1ccc(C(C)(C)C)cc1 (stereo not given)	NR2E3 ag-1 96.1, GalR3 antagonist 101.6, HIV Env fusion 56.4 (no result: NR2E3 ag-2) | GalR3 conf 110.8 | CNG parental inactive
CCCc1ccccc1OCCNC(=O)c1cc(=O)n(C)c(=O)n1C	GalR3 antagonist 16 | GalR3 conf inactive | CNG parental inactive
COc1ccc(OCC(O)CNC(=O)c2ccc(OC)cc2)cc1 (stereo not given)	GalR3 antagonist 14.4 | GalR3 conf inactive | CNG parental inactive
Cc1cc(C(=O)COC(=O)c2ccc3c(c2)NC(=O)CS3)c(C)n1CC1CCCO1 (stereo not given)	GalR3 antagonist 22.9 | GalR3 conf 17.8 | CNG parental inactive
Cc1ccc(S(=O)(=O)N[C@H]2CC[C@H](CC(=O)NC3CCCCC3)O[C@H]2CO)cc1	none (no result: NR2E3 ag-1, GalR3 antagonist, FXN GAA850 act, V-ATPase pH, NR2E3 ag-2)
COc1ccc(CN2CCC(C(=O)Nc3ccc(Oc4ccccc4)nc3)CC2)cc1F	GalR3 antagonist 62.4 | GalR3 conf 101.2 | CNG parental inactive
COc1ccc(-c2cc(-c3n[nH]c(=S)n3-c3cc(OC)ccc3OC)[nH]n2)cc1	GalR3 antagonist 24 (no result: HIV Env fusion) | GalR3 conf inactive | CNG parental inactive
CC(C)c1ccc(NC2CCCN(C(=O)c3n[nH]c4c3CCC4)C2)cc1 (stereo not given)	GalR3 antagonist 31 | GalR3 conf 36 | CNG parental inactive
CCc1ccc(CNCc2ccc(OCC(O)CN(C)Cc3ccccc3)cc2)nc1 (stereo not given)	GalR3 antagonist 56 | GalR3 conf 14 | CNG parental 15
CCOc1ccc(-n2c(SCC(=O)NCc3ccco3)nc3ccccc3c2=O)cc1	none
Cc1cc(S(=O)(=O)c2ccc(Cl)cc2)nc(S(=O)(=O)c2ccc(Cl)cc2)c1C#N	GalR3 antagonist 16 (no result: NR2E3 ag-2) | GalR3 conf inactive | CNG parental inactive
Cc1ccc2oc(/N=C(\N)NC(=O)C3CC3)nc2c1	none
CCC(=O)N1C[C@@H](O)COC[C@@H]2O[C@H](CC(=O)NCC3CCCCC3)CC[C@H]21	none (no result: NR2E3 ag-1, GalR3 antagonist, FXN GAA850 act, V-ATPase pH, NR2E3 ag-2)
Cc1ccc(S(=O)(=O)Nc2ccc3c(c2)C(=O)N([C@@H](C)CO)C[C@H](C)[C@H](CN(C)CC2CCCCC2)OCCCC[C@@H](C)O3)cc1	none (no result: NR2E3 ag-1, GalR3 antagonist, FXN GAA850 act, V-ATPase pH, NR2E3 ag-2)
O=C(CSc1nnc(-c2n[nH]c3ccccc23)n1-c1ccccc1)Nc1cccc(Cl)c1	GalR3 antagonist 21, HIV Env fusion 70 | GalR3 conf 14 | CNG parental inactive
C[C@@H]1CN([C@@H](C)CO)C(=O)c2cc(C#Cc3ccncc3)cnc2O[C@H]1CN(C)CC1CCOCC1	none (no result: NR2E3 ag-1, GalR3 antagonist, FXN GAA850 act, V-ATPase pH, NR2E3 ag-2)
COCC(C)n1c(C)cc(C(=O)COC(=O)c2ccc3c(c2)NC(=O)CS3)c1C (stereo not given)	GalR3 antagonist 16.9 | GalR3 conf inactive | CNG parental inactive
O=C(NCC(=O)N1CCN(c2ccccc2)CC1)c1ccc(Cl)cc1	GalR3 antagonist 13.7 | GalR3 conf inactive | CNG parental inactive
CCCCCn1c(=O)[nH]c2cc(C(=O)N3CCN(Cc4ccc5c(c4)OCO5)CC3)ccc2c1=O	GalR3 antagonist 98.9, HIV Env fusion 67.2 | GalR3 conf 106.4 | CNG parental inactive
Cc1ccc(Nc2nc(N)nc(-c3oc4ccccc4c3C)n2)cc1	none (no result: GalR3 antagonist, HIV Env fusion)
CCCCn1c(=O)c(CCC(=O)O)nc2ccccc21	none
Cc1ccc(-c2ccc(CCC(=O)O)n2-c2ccc(O)cc2)cc1	none
CCCNC(=O)c1ccccc1NC(=O)c1ccccc1N(C)S(C)(=O)=O	none (no result: HIV Env fusion)
COCCNC(=O)C[C@@H]1C[C@@H]2c3cc(NC(=O)Nc4ccccc4F)ccc3O[C@@H]2[C@@H](CO)O1	none (no result: NR2E3 ag-1, GalR3 antagonist, FXN GAA850 act, V-ATPase pH, NR2E3 ag-2)
COc1ccc(S(=O)(=O)N(C)C[C@H]2Oc3ccc(NC(=O)CCCCCC(=O)Nc4ccccc4N)cc3CC(=O)N([C@H](C)CO)C[C@H]2C)cc1	none (no result: NR2E3 ag-1, GalR3 antagonist, FXN GAA850 act, V-ATPase pH, NR2E3 ag-2)
CCCC#Cc1cnc2c(c1)C(=O)N([C@H](C)CO)C[C@H](C)[C@H](CN(C)C(=O)Nc1cc(F)ccc1F)O2	none (no result: NR2E3 ag-1, GalR3 antagonist, FXN GAA850 act, V-ATPase pH, NR2E3 ag-2)
O=C(Nc1ccncc1)c1cccc(S(=O)(=O)N2CCc3ccccc32)c1	GalR3 antagonist 75.5 | GalR3 conf 46.2 | CNG parental inactive
COc1ccc2c(CC(=O)Nc3nc(C)cs3)coc2c1	none
CC(C(=O)Nc1ccc2[nH]c(=O)[nH]c2c1)N1CCN(Cc2ccc3c(c2)OCO3)CC1 (stereo not given)	GalR3 antagonist 13 | GalR3 conf 13 | CNG parental inactive
CCCCCCCn1c2c(c(=N)c3ccccc31)CCC2	GalR3 antagonist 42.0 | GalR3 conf 58.0 | CNG parental 7.3
COCC#Cc1cnc2c(c1)C(=O)N([C@@H](C)CO)C[C@@H](C)[C@H](CN(C)C(=O)Nc1cccc(F)c1)O2	none (no result: NR2E3 ag-1, GalR3 antagonist, FXN GAA850 act, V-ATPase pH, NR2E3 ag-2)
Cc1cccc(NC(=O)C(=O)NNC(=O)c2ccc(C(C)(C)C)cc2)c1	none

Bioassay records from PubChem BioAssay.
